Measurements collected from several papers.
Each line is one published result; the experiments were not run side by side.
Medium: plasma

SMILES | test system | setting | AUC(0-inf)
CCc1cc(OC)c2nccc(N3CCc4c(cc(Cn5ccnc5)cc4-c4cn(C)nc4C(F)(F)F)C3=O)c2c1 | male Sprague-Dawley rat | oral, 50 mg/kg | 10300 ng·h/mL
CNC(=O)c1c(C)oc2cc(Oc3ncnc4cc(OC)c(OC)cc34)ccc12 | Sprague-Dawley rat | oral, 1 mg/kg, single dose | 6270 ng·h/mL
COc1ccc2c(=O)n(C)c(-c3ccccc3)nc2c1 | male Sprague-Dawley rat | intravenous, 2 mg/kg | 857 ng·h/mL
C#Cc1cccc(Nc2ncnc3cc(OCCOC)c(OCCOC)cc23)c1 | male Sprague-Dawley rat | oral, 12 mg/kg, single dose | 9260 ng·h/mL
O=C(Nc1cc(F)c(F)c(F)c1)c1ccc(F)c(S(=O)(=O)NCc2cccc(B(O)O)c2)c1 | male Sprague-Dawley rat | oral, 20 mg/kg | 37.6 ng·h/mL
Oc1c(Br)cc(Cl)c2cccnc12 | Sprague-Dawley rat | intravenous, 2 mg/kg | 1200 ng·h/mL
COc1nc(-c2cc(C)c(N[C@@H](C)c3cc(F)cc(F)c3)nn2)ccc1-n1cnc(C)c1 | male Sprague-Dawley rat | oral, 5 mg/kg, single dose | 31900 ng·h/mL
CCOC(=O)[C@@]12C[C@@H]1[C@@H](n1ccc3c(NC)nc(C#Cc4ccc(Cl)s4)nc31)[C@H](O)[C@@H]2O | male Sprague-Dawley rat | oral, 3 mg/kg | 172 ng·h/mL
COCCOC(=O)C1=C(C)NC(C)=C(C(=O)OC(C)C)C1c1cccc([N+](=O)[O-])c1 (stereo not drawn) | male Sprague-Dawley rat | oral, 12 mg/kg | 502 ng·h/mL
CNCc1cc(-c2ccccc2F)n(S(=O)(=O)c2cccnc2)c1 | Sprague-Dawley rat | oral, 10 mg/kg | 645 ng·h/mL
Cc1c(-c2ccccc2)cccc1N1C(=O)c2cc(CN[C@H](C(=O)O)C(C)O)c(OCc3cccc(C#N)c3)cc2C1=O (stereo partly drawn) | Sprague-Dawley rat | intravenous, 5 mg/kg | 3260 ng·h/mL
COc1cc2c3c(n(CCCN4CCOCC4)c(=O)c2cc1OC)-c1cc2c(cc1C3=O)OCO2 | male Fischer 344 rat | intravenous, 12 mg/m², single dose | 232 ng·h/mL
CCc1nc(C(N)=O)c(Nc2ccc(N3CCC(N4CCN(C)CC4)CC3)c(OC)c2)nc1NC1CCOCC1 | male Sprague-Dawley rat | oral, 10 mg/kg | 11500 ng·h/mL
CCc1cc(C(=O)NC)c2nccc(N3CCc4c(cc(Cn5ccnc5)cc4-c4cn(C)nc4C(F)(F)F)C3=O)c2c1 | male Sprague-Dawley rat | oral, 50 mg/kg, single dose | 11100 ng·h/mL
COc1ccc2c(Cc3ccccc3F)c3n(c(=O)c2c1OC)CCc1cc2c(cc1-3)OCO2 | rat | oral, 5 mg/kg | 7960 ng·h/mL
